Data on five compounds can be found in ChEMBL document CHEMBL1128739, “Structure-activity relationships in the 8-amino-6,7,8,9-tetrahydro-3H-benz[e]indole ring system. 2. Effects of 8-amino nitrogen substitution on serotonin receptor binding and pharmacology” (J Med Chem, 1995).

Activity calls are given as the source filed them. No cut-off for these calls is given here.

In assay [1] the target is D(3) dopamine receptor (Rattus norvegicus, UniProt P19020). As to the kind of experiment: In vitro binding affinity against cloned mammalian Dopamine receptor D3 expressed in CHO cells by, using [3H]-spiperone as radioligand. Format: cell-based. The conditions noted are these: read-out: Ki.
Sequence of D(3) dopamine receptor (P19020 whole entry): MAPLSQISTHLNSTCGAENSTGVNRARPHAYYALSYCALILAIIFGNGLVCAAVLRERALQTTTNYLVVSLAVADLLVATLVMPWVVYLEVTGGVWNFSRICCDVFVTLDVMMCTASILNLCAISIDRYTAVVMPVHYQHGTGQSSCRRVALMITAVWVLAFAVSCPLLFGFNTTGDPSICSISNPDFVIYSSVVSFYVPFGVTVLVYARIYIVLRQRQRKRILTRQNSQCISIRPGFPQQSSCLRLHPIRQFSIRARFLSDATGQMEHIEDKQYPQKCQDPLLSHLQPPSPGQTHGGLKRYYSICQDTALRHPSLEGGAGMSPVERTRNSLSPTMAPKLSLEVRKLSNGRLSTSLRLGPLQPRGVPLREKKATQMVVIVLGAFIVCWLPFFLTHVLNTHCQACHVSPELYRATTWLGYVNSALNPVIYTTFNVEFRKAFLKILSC
Assay [2] deals with Rattus norvegicus. Put plainly: The compound was tested in vivo for biochemical effect against the changes in different brain area levels of DOPA in reserpinized rat hemispheres (mainly cortex)at dose 3.1 uM/kg; Inactive. Format: functional, organism-based. In short, it runs like this: (§1)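 Male Sprague-Dawley rats (200-300 g) pretreated with reserpine 5 mg/kg sc 18 h before. Injection volume 5 mL/kg, test solutions at neutral pH. DOPA and 5-HTP in limbic system, striatum and hemispheres measured by HPLC with electrochemical detection. Dose-response curves from four to six dose levels (n = 4) per brain area.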

In assay [3] the test system is Rattus norvegicus. As to the kind of experiment: The compound was tested in vivo for biochemical effect against the changes in different brain area levels of 5-HTP in reserpinized rat hemispheres (mainly cortex)at dose 3.1 uM/kg; Inactive. It is filed as functional, organism-based.
The subject of assay [4] is Rattus norvegicus. As to the kind of experiment: The compound was tested in vivo for biochemical effect against the changes in different brain area levels of DOPA in reserpinized rat limbic system at dose 3.1 uM/kg; Inactive. Format: functional, organism-based. In short, it runs like this: as §1
The test system of assay [5] is Rattus norvegicus. As to the kind of experiment: The compound was tested in vivo for biochemical effect against the changes in different brain area levels of 5-HTP in reserpinized rat limbic system at dose 3.1 uM/kg; Inactive. It is filed as functional, organism-based.
In assay [6] the target is T1, D(2) dopamine receptor (Rattus norvegicus, UniProt P61169). Put plainly: In vitro binding affinity against cloned mammalian Dopamine receptor D2 expressed in CHO cells using [3H]U-86170 as radioligand. It is filed as cell-based. Particulars: read-out: Ki. In short, it runs like this: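 Membranes from CHO cells (20-60 μg protein) in 20 mM HEPES, 10 mM MgSO4, pH 7.4. Nonspecific binding defined with excess haloperidol. 11 concentrations, each in duplicate. Incubated 1 h at room temperature, then filtered and counted. IC50 from a one-site competition fit, converted to Ki by Cheng-Prusoff.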
T1 sequence (P61169 whole entry): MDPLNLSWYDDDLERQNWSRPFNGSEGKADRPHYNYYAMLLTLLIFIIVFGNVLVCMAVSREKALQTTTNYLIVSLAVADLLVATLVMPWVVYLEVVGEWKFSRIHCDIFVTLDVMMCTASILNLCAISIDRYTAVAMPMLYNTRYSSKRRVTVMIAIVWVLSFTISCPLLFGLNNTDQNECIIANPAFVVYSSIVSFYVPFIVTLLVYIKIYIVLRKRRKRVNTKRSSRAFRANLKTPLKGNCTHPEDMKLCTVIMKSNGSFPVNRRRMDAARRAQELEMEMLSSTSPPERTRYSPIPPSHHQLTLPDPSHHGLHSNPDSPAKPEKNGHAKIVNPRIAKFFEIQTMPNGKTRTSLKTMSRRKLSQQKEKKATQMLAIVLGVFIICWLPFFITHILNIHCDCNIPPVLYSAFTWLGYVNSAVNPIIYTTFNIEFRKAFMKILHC

Assay [7] has as its target 5-hydroxytryptamine receptor 1D (Homo sapiens, UniProt P28221). Put plainly: In vitro binding affinity against cloned mammalian 5-hydroxytryptamine 1D receptor alpha expressed in CHO cells, by using [3H]5-HT as radioligand. It is filed as cell-based. In a few lines: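 Competition binding on CHO-cell membranes (20-60 μg protein) in 50 mM Tris, 5 mM MgCl2, 0.1% ascorbic acid, pH 7.4. Nonspecific binding defined with excess serotonin. 11 drug concentrations, each in duplicate. Incubated 1 h at room temperature, protected from light, then filtered and scintillation counted. IC50 taken from a one-site fit; Ki by Cheng-Prusoff.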

In assay [8] the test system is Rattus norvegicus. As to the kind of experiment: The compound was tested in vivo for biochemical effect against the changes in different brain area levels of 5-HTP in reserpinized rat corpus striatum at dose 3.1 uM/kg; Inactive. It is filed as functional, organism-based.
The subject of assay [9] is Rattus norvegicus. Put plainly: The compound was tested in vivo for biochemical effect against the changes in different brain area levels of DOPA in reserpinized rat corpus striatum at dose 3.1 uM/kg; Inactive. It is filed as functional, organism-based. In short, it runs like this:
as §1

For assay [10], the target named is 5-hydroxytryptamine receptor 1B (Homo sapiens, UniProt P28222). Put plainly: In vitro binding affinity against cloned mammalian 5-hydroxytryptamine 1D receptor beta expressed in CHO cells, by using [3H]5-HT as radioligand. Format: cell-based. In a few lines:
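Membranes from CHO cells stably expressing the cloned receptor, made by mechanical disruption in ice-cold Tris/EDTA/EGTA pH 7.4 and differential centrifugation. [3H]serotonin at 1.7 nM in 50 mM Tris, 5 mM MgCl2, 0.1% ascorbic acid, pH 7.4. 11 drug concentrations in duplicate, 1 h at room temperature protected from light, then filtration. Excess serotonin defines nonspecific binding. One-site IC50 fit, Ki by Cheng-Prusoff.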

For assay [11], the system named is Rattus norvegicus. As to the kind of experiment: The compound was tested in vivo for biochemical effect against the changes in different brain area levels of DOPA in reserpinized rat corpus striatum at dose 25 uM/kg; Inactive. It is filed as functional, organism-based.
The subject of assay [12] is Rattus norvegicus. As to the kind of experiment: The compound was tested in vivo for biochemical effect against the changes in different brain area levels of 5-HTP in reserpinized rat limbic system at dose 25 uM/kg; Inactive. It is filed as functional, organism-based.
The test system of assay [13] is Rattus norvegicus. Put plainly: The compound was tested in vivo for biochemical effect against the changes in different brain area levels of 5-HTP in reserpinized rat hemispheres (mainly cortex)at dose 25 uM/kg; Inactive. It is filed as functional, organism-based.
The subject of assay [14] is Rattus norvegicus. As to the kind of experiment: The compound was tested in vivo for biochemical effect against the changes in different brain area levels of 5-HTP in reserpinized rat corpus striatum at dose 25 uM/kg; Inactive. It is filed as functional, organism-based.
For assay [15], the system named is Rattus norvegicus. As to the kind of experiment: The compound was tested in vivo for biochemical effect against the changes in different brain area levels of DOPA in reserpinized rat limbic system at dose 25 uM/kg; Inactive. It is filed as functional, organism-based.
The test system of assay [16] is Rattus norvegicus. As to the kind of experiment: The compound was tested in vivo for biochemical effect against the changes in different brain area levels of DOPA in reserpinized rat hemispheres (mainly cortex)at does 25 uM/kg; Inactive. Format: functional, organism-based.
Assay [17] relates to Rattus norvegicus. Put plainly: In vivo for biochemical effect against brain area levels of 5-HTP in reserpinized rat hemispheres (mainly cortex). It is filed as functional. In a few lines:
as §1

Assay [18] has as its system Rattus norvegicus. Put plainly: The compound was tested in vivo for biochemical effect against the changes in different brain area levels of DOPA in reserpinized rat limbic system. Format: functional. In short, it runs like this: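 Rats (male Sprague-Dawley, 200-300 g) received reserpine 5 mg/kg sc 18 h before. Injections 5 mL/kg at neutral pH. DOPA accumulation measured by HPLC with electrochemical detection as an index of DA or NE synthesis rate. Four to six dose levels, n = 4. ED50 from a sigmoidal fit.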

Assay [19] concerns Rattus norvegicus. As to the kind of experiment: The compound was tested in vivo for biochemical effect against the changes in different brain area levels of DOPA in reserpinized rat corpus striatum. Format: functional. In short, it runs like this:
as §1

Assay [20] deals with T1, D(2) dopamine receptor. As to the kind of experiment: Binding affinity rat Dopamine receptor D2 expressed in CHO-K1 cells by [3H]U-86170 displacement. Format: cell-based.
Assay [21] relates to Rattus norvegicus. As to the kind of experiment: In vivo changes in different brain area levels of 5-HTP in reserpinized rat corpus striatum. It is filed as functional. In a few lines:
(§2)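 Male Sprague-Dawley rats (200-300 g) pretreated with reserpine 5 mg/kg sc 18 h before. Injection volume 5 mL/kg at neutral pH. Brain-region 5-HTP measured by HPLC with electrochemical detection. Dose-response curves used four to six doses, n = 4.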

For assay [22], the system named is Rattus norvegicus. As to the kind of experiment: The compound was tested in vivo for biochemical effect against the changes in different brain area levels of DOPA in reserpinized rat hemispheres (mainly cortex)at dose 50 uM/kg; inactive. It is filed as functional, organism-based.
The subject of assay [23] is Rattus norvegicus. Put plainly: In vivo changes in different brain area levels of 5-HTP in reserpinized rat limbic system. It is filed as functional. In short, it runs like this:
as §2

Assay [24] has as its system Rattus norvegicus. Put plainly: The compound was tested in vivo for biochemical effect against the changes in different brain area levels of DOPA in reserpinized rat limbic system at dose 12.5 umol/kg; Partial effect. Format: functional, organism-based.
Assay [25] has as its system Rattus norvegicus. Put plainly: The compound was tested in vivo for biochemical effect against the changes in different brain area levels of DOPA in reserpinized rat corpus striatum at dose 12.5 umol/kg; Partial effect. It is filed as functional, organism-based.
Assay [26] concerns Rattus norvegicus. Put plainly: The compound was tested in vivo for biochemical effect against the changes in different brain area levels of DOPA in reserpinized rat hemispheres (mainly cortex)at doest 12.5 umol/kg; Inactive. It is filed as functional, organism-based.
For assay [27], the system named is Rattus norvegicus. As to the kind of experiment: The compound was tested in vivo for biochemical effect against the changes in different brain area levels of DOPA in reserpinized rat limbic system at dose 12.5 uM/kg; Inactive. It is filed as functional, organism-based.
The test system of assay [28] is Rattus norvegicus. As to the kind of experiment: The compound was tested in vivo for biochemical effect against the changes in different brain area levels of DOPA in reserpinized rat hemispheres (mainly cortex)at dose 12.5 uM/kg; Inactive. It is filed as functional, organism-based.
Assay [29] deals with Rattus norvegicus. As to the kind of experiment: The compound was tested in vivo for biochemical effect against the changes in different brain area levels of DOPA in reserpinized rat corpus striatum at dose 12.5 uM/kg; Inactive. Format: functional, organism-based. In short, it runs like this: as §1

The Ki is a measure of affinity in units of concentration, obtained from inhibition or displacement. For orientation: ED50 means the dose at which the effect has come halfway, by size or by number of responders.

Sequence of 5-hydroxytryptamine receptor 1B (P28222 whole entry): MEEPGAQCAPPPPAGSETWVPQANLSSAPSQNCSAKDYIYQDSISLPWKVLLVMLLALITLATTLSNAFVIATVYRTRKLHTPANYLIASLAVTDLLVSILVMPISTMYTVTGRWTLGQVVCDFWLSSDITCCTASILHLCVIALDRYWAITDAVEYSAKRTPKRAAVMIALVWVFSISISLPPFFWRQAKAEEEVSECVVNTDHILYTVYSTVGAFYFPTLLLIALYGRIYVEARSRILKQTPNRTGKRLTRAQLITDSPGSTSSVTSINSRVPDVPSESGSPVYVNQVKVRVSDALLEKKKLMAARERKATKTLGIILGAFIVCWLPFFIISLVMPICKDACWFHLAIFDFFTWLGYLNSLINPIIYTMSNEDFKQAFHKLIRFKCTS
Sequence of 5-hydroxytryptamine receptor 1D (P28221 whole entry): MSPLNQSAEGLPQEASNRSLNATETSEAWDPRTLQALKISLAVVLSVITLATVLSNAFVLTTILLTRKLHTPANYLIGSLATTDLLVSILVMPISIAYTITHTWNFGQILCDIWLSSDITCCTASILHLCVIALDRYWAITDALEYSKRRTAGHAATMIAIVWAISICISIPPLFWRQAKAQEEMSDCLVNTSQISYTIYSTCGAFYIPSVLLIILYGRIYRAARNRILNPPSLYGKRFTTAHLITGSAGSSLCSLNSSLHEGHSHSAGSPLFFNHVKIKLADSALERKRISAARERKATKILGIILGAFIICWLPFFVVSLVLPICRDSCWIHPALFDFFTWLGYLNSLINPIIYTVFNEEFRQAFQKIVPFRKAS

For `CCCN(Cc1ccccc1)C1CCc2ccc3[nH]cc(C=O)c3c2C1` (centres undefined), the inhibitory constant (Ki) is 115 nM in assay [1], 90 nM in [6], 33 nM in assay [7] and 992 nM in [10]. For the same compound, the ED50 entry in [2], in [3], in assay [4], in assay [5], in assay [8] and in assay [9] was “inactive” throughout.
On to `CCCN(CCCCN1C(=O)CC(C)(C)CC1=O)[C@H]1CCc2ccc3[nH]cc(C=O)c3c2C1`, for which the inhibition constant (Ki) in assay [1] was found to be 1270 nM; in [6] it was 859 nM; in assay [7], 250 nM; in [10] it was 1620 nM. In addition, the ED50 result in assay [11], in assay [12], in assay [13], in [14], in assay [15] and in [16] was “inactive” throughout.
`CCCN(Cc1ccccc1)C1CCc2ccc3[nH]ccc3c2C1` (centres undefined): the Ki in assay [1] was found to be 43 nM; in assay [20] it was 22 nM; in assay [7] it was 192 nM; in assay [10], 4610 nM. Moreover, the ED50 in [17] was 6.72 µmol/kg; in [18], 8.1 µmol/kg; in [19] it was 8.77 µmol/kg; in assay [21] it was 6.87 µmol/kg; in assay [23] it was 7.58 µmol/kg. Besides, in assay [22], the ED50 result is “inactive”.
For the compound `CCCN(CCCc1ccccc1)[C@@H]1CCc2ccc3[nH]cc(C=O)c3c2C1`, the Ki worked out at 19 nM in assay [1], 5.8 nM in assay [6], 0.9 nM in assay [7] and 14 nM in assay [10]. Moreover, the ED50 in assay [17] is 0.75 µmol/kg; in [24] it was “Weak activity”; in [21], 0.43 µmol/kg; in [25], “Weak activity”. Moreover, the ED50 result in [26] is “inactive”.
In the case of `CCCN(CCCCN1C(=O)CC(C)(C)CC1=O)[C@@H]1CCc2ccc3[nH]cc(C=O)c3c2C1`, the inhibitory constant (Ki) in assay [1] is 154 nM; in assay [6], 62 nM; in [7], 5 nM; in assay [10], 119 nM. Besides, the ED50 came to 4.63 µmol/kg in assay [17], 2.98 µmol/kg in [21] and 3.78 µmol/kg in [23]. For the same compound, the ED50 result in [27], in assay [28] and in assay [29] was “inactive” in each case.
